Assay [1] in a line: OD615 S. cerevisiae growth inhibition, permissive medium, pilot counter-assay, permissive growth control for S. cerevisiae lifespan shortening project (AID 705;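 active = growth inhibition above 25% in both replicates, a cutoff set 3 SD above the mean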). The settings on record: OD615, 24 h, at 10 µM, stronger effect = higher value. In short, it runs like this: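 assay system = Saccharomyces cerevisiae strain carrying genetically modified DeaD replicative-lifespan system | medium = SC raffinose/galactose permissive medium | dosing = 10 µM single dose, 0.25% DMSO | schedule = 24 h compound exposure at 30 °C after 4 h pre-growth | measured by = OD at 615 nm | read-out basis = growth inhibition from lowered OD615 after 24 h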

Assay [2] in a line: Restrictive medium S. cerevisiae growth inhibition, OD615, pilot screen of yeast lifespan reduction project, restrictive growth control (AID 706;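 active = growth inhibition above a set limit, 3 SD over mean compound inhibition, in both replicates, cut at about 43% in these data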). The settings on record: OD615, 48 h, at 10 µM, stronger effect = higher value. The method, boiled down: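 Buffer or medium: CSMM-D glucose medium. Material: genetically modified Saccharomyces cerevisiae, DeaD replicative lifespan assay strain. Times: 48 h compound exposure at 30 °C. Measured by: optical density at 615 nm.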

A short description of assay [3]: viability gain of MRP-1-high H69AR cells under doxorubicin, pilot screen, MRP-1 activator project, CellTiter-Glo, duplicate (AID 807;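 active = viability increase at or above a cutoff of the median across tested compounds plus 3 SD, cut at about 8.5% in these data, passing the limit was not always enough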;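 note: compound pretreatment 18-22 h then 72 h combined with doxorubicin; 0% = doxorubicin alone and 100% = vehicle without doxorubicin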). To be noted: H69AR viability with doxorubicin, CellTiter-Glo luminescence; at 10 µM; stronger effect = higher value.
The nature of assay [4]: growth suppression of beta-catenin knockout HCT116, pilot screen, human colon tumor cells (AID 823;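 active = cell viability at or below a set limit in both duplicate runs, the limit being the all-compound median minus 4 SD, cut at about 23% in these data, passing the limit was not always enough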;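 note: 0% = wells killed by 20 µM Hyamine and 100% = untreated DMSO cell wells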). The settings on record: CellTiter-Glo, 60 h, at 10 µM, stronger effect = lower value. (Cellular ATP, detected with luciferase, serves as a proxy for viable cell number.)
A short description of assay [5]: growth suppression of PTEN-deleted HCT116, pilot screen, cell-based, HCT116 clonal line, CellTiter-Glo (AID 824;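 active = viability at or below 27.92% in each of two runs, the all-compound median minus 4 SD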;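 note: 0% = 20 µM Hyamine control and 100% = vehicle cell control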). To be noted: 60 h, at 10 µM, stronger effect = lower value.
A short description of assay [6]: inhibitors of the yeast RAM network, pilot screen, dse1pr::URA3 reporter, 5-FOA selection (AID 869;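 active = inhibition over a set limit, the all-compound mean plus 3 SD, in both replicate runs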;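 note: 0% = DMSO wells with no growth and 100% = 10 µM 1-NA-PP1 with full growth; RAM network block rescues cells from 5-FOA so hits raise OD615 growth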). To be noted: S. cerevisiae dse1pr::URA3 5-FOA growth, OD615, 2 d; at 10 µM; stronger effect = higher value; strain carries analog-sensitive mutant Cbk1 kinase.
A short description of assay [7]: RAM signaling pathway blockade in yeast – S. cerevisiae, Pdr1DBD-CYC8 efflux-inhibited sensitized strain, primary screen (AID 1298).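 Note: 0% = DMSO untreated cells without growth and 100% = 10 µM 1-NA-PP1 full growth; higher means more yeast growth rescued from 5-FOA killing.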 The settings on record: S. cerevisiae cbk1-as DSE1-URA3 strain, 5-FOA growth OD615, 2 d; at 50 µM; stronger effect = higher value.

Unmarked numbers belong to inactive results. Records with an inconclusive call do not appear. The source made the active and inactive calls.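 Rule for the calls, unless noted: active = RAM network inhibition above 8.4% in each of two replicates, 3 SD over the compound average; inconclusive = above 8.4% inhibition in only one replicate; inactive = 8.4% inhibition or less in each replicate.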

By viability is commonly meant a read-out of living cells in per cent, often relative to untreated cells. For orientation: inhibition means the relative decrease from the control value, in per cent.

Consider `CCCOC(=O)CC1C(=O)NCCN1Cc1ccc(F)cc1` (stereo unspecified), for which the growth inhibition in assay [1] is -12.3%; in assay [2], -6.77%. For the same compound, in assay [3], the viability increase is -1.04%. Further, the values for the viability in assay [4] and in assay [5] were 104% and 98.3%, respectively. The inhibition in assay [6] was 2.83%. Further, in assay [7], the RAM network inhibition was 1.73%.
As to `CCN1C(=O)c2ccccc2S(=O)c2ccc(C(=O)NCCCN3CCCC3=O)cc21` (stereo unspecified), the growth inhibition in assay [1] was -7.88%; in assay [2], -6.62%. The viability increase in assay [3] is -3.1%. Also, the viability in assay [4] was 97.5%; in assay [5] it was 87.7%. The inhibition in assay [6] is 0.64%. In assay [7], the RAM network inhibition was -1.15%.
For the compound `O=C(Cn1c(=O)oc2cc(S(=O)(=O)N3CCCCCC3)ccc21)NC1CCCCCCC1`, the growth inhibition in assay [1] was -9.87%; in assay [2] it was -14.8%. For the same compound, the viability increase in assay [3] is -7.86%. Moreover, the viability in assay [4] is 95.2%; in assay [5], 88.5%. Also, the inhibition in assay [6] is 4.98%. Further, the RAM network inhibition in assay [7] was 10.5%.
On to `COC(=O)Nc1c(C(=O)OC)cc(OC)c(OC)c1OC`, for which the growth inhibition in assay [1] was -3.62%; in assay [2], -6.57%. In assay [3], the viability increase is -2.87%. Further, the viability is 94.7% in assay [4] and 97.4% in assay [5]. Besides, the inhibition in assay [6] is -0.495%. For the same compound, the RAM network inhibition in assay [7] was 4.86%.
As for `O=C(CN1C(=O)CSc2ncccc21)NCCN1CCOCC1`, the growth inhibition in assay [1] was 0.545%; in assay [2] it was -1.25%. In addition, the viability increase in assay [3] was -0.4%. For the same compound, the results for the viability in assay [4] and in assay [5] were 106% and 99.7%, respectively. Moreover, in assay [6], the inhibition is 2.09%. Moreover, the RAM network inhibition in assay [7] was 3.41%.
Consider `COc1ccc(N2Cc3cccc(C(=O)O)c3C2=O)cc1`, for which the growth inhibition in assay [1] was -17.1%; in assay [2], -1.34%. Also, the viability increase in assay [3] is -0.59%. The viability is 104% in assay [4] and 101% in assay [5]. Further, the inhibition in assay [6] was 1.5%. In assay [7], the RAM network inhibition is 0.58%.
In the case of `CCN(CC)S(=O)(=O)c1cc(C(=O)Oc2ccccc2OC)ccc1OC`, the values for the growth inhibition in assay [1] and in assay [2] were 4.58% and 2.38%, respectively. In addition, in assay [3], the viability increase is -0.11%. Further, the viability in assay [4] was 86.1%; in assay [5] it was 85.6%. Besides, the inhibition in assay [6] is 1.38%. Further, the RAM network inhibition in assay [7] was 3.93%.
Turning to `O=C(CN1C(=O)c2ccccc2S1(=O)=O)NC1CCCCCC1`, the results for the growth inhibition in assay [1] and in assay [2] were 2.58% and -5%, respectively. The viability increase in assay [3] was -1.02%. Further, the viability in assay [4] is 102%; in assay [5], 101%. For the same compound, the inhibition in assay [6] is 0.355%. For the same compound, the RAM network inhibition in assay [7] was 4.59%.
`O=C1CCC/C1=c1\s/c(=C\c2cccnc2)c(=O)n1-c1ccccc1`: the growth inhibition was -9.13% in assay [1] and -8.32% in assay [2]. Also, the viability increase in assay [3] is -5.83%. Besides, the figures for the viability in assay [4] and in assay [5] were 103% and 89.6%, respectively. The inhibition in assay [6] was 0.465%. Besides, the RAM network inhibition in assay [7] was 7.11%.
For the compound `CCCCNC(=O)c1ccc2c(c1)N(CC)C(=O)c1ccccc1S2(=O)=O`, the growth inhibition in assay [1] is -1.9%; in assay [2] it was -1.83%. Further, the viability increase in assay [3] is 0.81%. Further, the viability in assay [4] was 93.8%; in assay [5] it was 87.3%. In addition, the inhibition in assay [6] is 0.255%. For the same compound, in assay [7], the RAM network inhibition was -2.03%.
Take `O=C(O)CCCC(=O)Nc1c(F)c(F)c(F)c(F)c1F`: the growth inhibition in assay [1] is -5.5%; in assay [2] it was -6.27%. Also, the viability increase in assay [3] was -1.85%. The viability in assay [4] is 90.4%; in assay [5], 94.4%. For the same compound, in assay [6], the inhibition was 0.175%. Besides, the RAM network inhibition in assay [7] was -0.87%.
`CCOc1ccc(N(CC(=O)Nc2ccccc2)S(C)(=O)=O)cc1`: the growth inhibition is 0.69% in assay [1] and -1.96% in assay [2]. For the same compound, the viability increase in assay [3] is -1.68%. For the same compound, the viability is 102% in assay [4] and 97.4% in assay [5]. Also, the inhibition in assay [6] is -0.325%. Further, the RAM network inhibition in assay [7] was 4.68%.
For the compound `Cc1ccc(OCC(=O)NCc2ccccn2)c(Br)c1`, the results for the growth inhibition in assay [1] and in assay [2] were 2.21% and -9.19%, respectively. The viability increase in assay [3] is -1.45%. Further, the viability in assay [4] was 97.8%; in assay [5], 95%. Also, in assay [6], the inhibition is 0.22%. Besides, the RAM network inhibition in assay [7] is 0.01%.
In the case of `COc1ccccc1OCC(=O)N(Cc1nc(-c2ccc(Cl)cc2)no1)C(C)C`, the growth inhibition in assay [1] was -16.3%; in assay [2], -10.6%. The viability increase in assay [3] was 2.37%. In addition, the viability in assay [4] is 84.7%; in assay [5] it was 82.5%. In addition, in assay [6], the inhibition is 1.4%. The RAM network inhibition in assay [7] is 6.52%.
`CC(=O)Oc1ccc(C(=O)Nc2nnc(C)s2)cc1`: the growth inhibition in assay [1] is -10.4%; in assay [2], -4.59%. The viability increase in assay [3] is -2.2%. For the same compound, the viability in assay [4] was 100%; in assay [5], 104%. The inhibition in assay [6] was 2.9%. Moreover, the RAM network inhibition in assay [7] was -0.78%.
Regarding `CCOC(=O)N1CCN(C(=O)CSc2nnc(-c3cccs3)o2)CC1`, the growth inhibition in assay [1] was 0.955%; in assay [2] it was 3.94%. The viability increase in assay [3] was 0.87%. Further, the viability is 104% in assay [4] and 108% in assay [5]. The inhibition in assay [6] is 0.595%. The RAM network inhibition in assay [7] was 1.07%.
As to `Cn1cccc1Cc1nnc(SCC(=O)Nc2nccs2)n1CCc1ccccc1`, the growth inhibition in assay [1] is 19.9%; in assay [2] it was 62.6% (active). Further, the viability increase in assay [3] was -2.32%. Further, the results for the viability in assay [4] and in assay [5] were 103% and 85.8%, respectively. Moreover, in assay [6], the inhibition is 1.12%. In assay [7], the RAM network inhibition is 2.48%.
On to `CCCOc1ccc(N2C(=O)CC(N3CCC(O)(c4cccc(C(F)(F)F)c4)CC3)C2=O)cc1` (stereo unspecified), for which the growth inhibition was 1.01% in assay [1] and -0.55% in assay [2]. Moreover, the viability increase in assay [3] was 2.49%. Also, the viability in assay [4] is 101%; in assay [5], 103%. Moreover, the inhibition in assay [6] is 2.71%. Besides, the RAM network inhibition in assay [7] was 5.62%.

(Values after PubChem BioAssay.)
